High-throughput results deposited in PubChem by NMMLSC.
ABCG2 inh: ABCG2 efflux pump inhibitors, primary screen, multiplex with ABCB1, IgMXP3 cells, flow cytometry. Broad substrate specificity ATP-binding cassette transporter ABCG2 (Homo sapiens), Q9UNQ0. JC-1 efflux. inhibition, % at 6.6 µM. 0.1% of 190,000 active;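 active = inhibition above 80%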
Target sequence (Q9UNQ0 whole entry, looked up): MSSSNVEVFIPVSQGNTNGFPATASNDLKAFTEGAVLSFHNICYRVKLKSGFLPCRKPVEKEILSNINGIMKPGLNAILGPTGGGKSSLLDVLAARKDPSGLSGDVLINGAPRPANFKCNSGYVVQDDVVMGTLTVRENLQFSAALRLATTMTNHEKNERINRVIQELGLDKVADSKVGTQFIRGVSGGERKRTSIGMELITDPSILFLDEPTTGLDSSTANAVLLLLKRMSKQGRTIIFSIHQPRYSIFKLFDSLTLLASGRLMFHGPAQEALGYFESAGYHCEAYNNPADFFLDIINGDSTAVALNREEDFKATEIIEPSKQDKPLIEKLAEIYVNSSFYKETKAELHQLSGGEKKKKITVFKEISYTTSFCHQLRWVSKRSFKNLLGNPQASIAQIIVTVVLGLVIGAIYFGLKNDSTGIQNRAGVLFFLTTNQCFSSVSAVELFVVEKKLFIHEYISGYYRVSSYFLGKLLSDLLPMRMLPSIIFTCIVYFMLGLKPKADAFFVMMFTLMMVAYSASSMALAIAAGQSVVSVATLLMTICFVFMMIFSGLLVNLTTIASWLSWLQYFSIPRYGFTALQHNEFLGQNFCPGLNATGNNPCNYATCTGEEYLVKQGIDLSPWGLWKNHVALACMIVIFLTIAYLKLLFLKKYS
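Test system: IgMXP3 (ABCG2) plus far-red-tagged CCRF-Adr (ABCB1) cells / Amount: 3 million cells/mL in well / Reagent: JC-1 transporter substrate / Timing: 10 min compound exposure, 25 °C / Signal: flow cytometry, 530 nm JC-1 signal / Read-out: percent efflux inhibition, scaled nicardipine 100% to DMSO 0% / Benchmarks: nicardipine as high control, DMSO as low control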
RGS7-Gao reg: RGS7-Galphao binding modulators, primary screen, biochemical, multiplexed bead flow cytometry | Guanine nucleotide-binding protein G(o) subunit alpha (Homo sapiens), P09471 | actives lie on both sides | binding response (% of control), % at 10 µM | 0.35% of 220,000 active | AID 1439, 2008; in the data active = binding response below about 49% or above about 150%; inconclusive = no clear call, values can overlap the other calls; inactive = in between;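 note: fluorescent Galphao held in activated GDP-AlF4 state binding bead-coupled RGS7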
RGS4-Gao reg: modulators of RGS4 binding to Galphao, primary screen, biochemical, multiplexed bead flow cytometry. 0.33% of 220,000 active. binding response (% of control), % at 10 µM. actives lie on both sides. Guanine nucleotide-binding protein G(o) subunit alpha (Homo sapiens), P09471; in the data active = binding response below about 49% or above about 150%; inactive = in between;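 note: fluorescent Galphao activated with aluminum fluoride binding bead-coupled RGS4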
ABCB1 block: ABCB1 efflux pump inhibitors, primary screen, cell-based, multiplex, flow cytometry, ABCG2 counter-screen; ATP-dependent translocase ABCB1 (Homo sapiens), P08183; CCRF-Adr cells, JC-1 efflux; inhibition, % at 6.6 µM; 0.067% of 190,000 active; in the data active = inhibition above about 40%;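 note: higher value means more JC-1 retained so stronger ABCB1 efflux block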
RGS8-Gao reg: RGS8-Galphao binding modulators, primary screen, biochemical, multiplexed bead flow cytometry | Guanine nucleotide-binding protein G(o) subunit alpha (Homo sapiens), P09471 | actives lie on both sides | 0.34% of 220,000 active | response (percent of control binding), % at 10 µM | AID 1423, 2008; in the data active = response below about 60% or above about 140%; inactive = in between;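 note: Galphao activated as the GDP aluminium fluoride complex binding bead-coupled RGS8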
RGS16-Gao: modulators of RGS16 binding to Galphao, primary screen, biochemical, human proteins, multiplexed bead flow cytometry; Regulator of G-protein signaling 16 (Homo sapiens) + Guanine nucleotide-binding protein …; bead-based flow cytometry RGS16-Galphao binding, fluorescence; actives lie on both sides; binding response (% of control), % at 10 µM; 0.38% of 220,000 active; AID 1441, 2008;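 note: Galphao activated by GDP with aluminum fluoride before binding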
RGS-Gao: modulators of RGS–Galpha-o binding, primary screen, biochemical, multiplexed beads, flow cytometry, RGS4/7/8/16/19. shares compounds with RGS16-Gao. multiplexed bead flow cytometry. RGS4–Galpha-o binding response, % at 10 µM. 99% of 1,600 active;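 note: fluorescently labeled Galpha-o bound to GDP with aluminium fluoride binding biotinylated RGS beads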
Biotin-avidin: disruption of biotin probe capture by avidin, counter-screen for RGS protein interaction modulators, biochemical, flow cytometry, bead-based | shares compounds with RGS16-Gao | streptavidin beads, fluorescein-biotin binding | inhibition, % at 10 µM | 1,700 tested, under 10 active;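 active = inhibition above 50%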;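 note: median green fluorescence of gated singlet beads compared with DMSO control wells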
RGS8-Gao confirm: RGS8-Galphao binding modulators, confirmation, biochemical, multiplexed bead flow cytometry, single concentration; shares compounds with RGS16-Gao; bead-based flow cytometry RGS8-Galphao binding, fluorescence; actives lie on both sides; binding response (% of control), % at 10 µM; 3% of 1,700 active; AID 1836, 2009; in the data active = binding response below about 72% or above about 130%; inactive = in between;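 note: Galphao activated as GDP AlF4 complex before binding bead RGS8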
RGS7-Gao single: RGS7-Galphao binding modulators, confirmation, biochemical, multiplexed bead flow cytometry, single concentration; shares compounds with RGS16-Gao; bead-based flow cytometry RGS7-Galphao binding; actives lie on both sides; response (percent of control binding), % at 10 µM; 7.8% of 1,700 active; AID 1837, 2009; in the data active = response below about 75% or above about 130%; inactive = in between;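 note: fluorescent Galphao activated with GDP and aluminum fluoride binding bead-coupled RGS7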
RGS16-Gao single: modulators of RGS16-Galphao protein binding, confirmation, biochemical, single concentration, multiplexed bead flow cytometry; bead-based flow cytometry; actives lie on both sides; response (% of control binding), % at 10 µM; 4% of 1,700 active; shares compounds with RGS16-Gao; in the data active = response below about 74% or above about 130%; inactive = in between;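 note: Galphao activated as the GDP aluminium fluoride complex binding bead-coupled RGS16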
RGS4-Gao single: modulators of RGS4-Galphao protein binding, confirmation, biochemical, single concentration, multiplexed bead flow cytometry; shares compounds with RGS16-Gao; actives lie on both sides; binding response (% of control), % at 10 µM; 4% of 1,700 active; AID 1840, 2009; in the data active = binding response below about 74% or above about 130%; inactive = in between
RGS19-Gao single: regulators of RGS19-Galphao binding, confirmation, biochemical, single point, multiplexed bead flow cytometry | shares compounds with RGS16-Gao | bead-based flow cytometry RGS19-Galphao binding; actives lie on both sides | response (percent of control binding), % at 10 µM | 5% of 1,700 active | AID 1841, 2009; in the data active = response below about 50% or above about 160%; inactive = in between
Of the large screens only hits and unclear results are named; the others gave an inactive call (follow-up assays come after a bar, where shown); [ ] = remark or other dose. Sampled rows, rich in hits. Any-hit rate of the full collection: about 0.83%. Unless noted, the rule behind the calls is not given here.

CCO[C@H]1OC(C(=O)N2CCN(Cc3ccc4c(c3)OCO4)CC2)=C[C@@H](C2CC2)[C@@H]1CCCO	RGS7-Gao reg 42 | RGS-Gao 51 | Biotin-avidin inactive | RGS8-Gao confirm inactive | RGS7-Gao single inactive | RGS16-Gao single inactive | RGS4-Gao single inactive | RGS19-Gao single inactive
COc1ccccc1-n1cnnc1SCC(=O)c1ccc[nH]1	RGS7-Gao reg -11, RGS4-Gao reg -30, RGS8-Gao reg 10.0, RGS16-Gao -34 | Biotin-avidin inactive | RGS8-Gao confirm inactive | RGS7-Gao single inactive | RGS16-Gao single inactive | RGS4-Gao single inactive | RGS19-Gao single inactive
CCOC(=O)c1c(NC(=O)CSc2nc3cccnc3n2C)sc(C(C)=O)c1C	none
COc1ccc(-c2csc(NC(=O)c3ccc(OCC(=O)N4CCOCC4)c(OC)c3)n2)cc1OC	RGS16-Gao 18 | RGS-Gao 97 | Biotin-avidin inactive | RGS8-Gao confirm inactive | RGS7-Gao single inactive | RGS16-Gao single inactive | RGS4-Gao single inactive | RGS19-Gao single inactive
Cc1cccc(-n2c(SCC(=O)NCc3ccc4c(c3)OCO4)nc3ccccc3c2=O)c1	RGS8-Gao reg 147.9[activator] | RGS-Gao 135.0 | Biotin-avidin inactive | RGS8-Gao confirm inactive | RGS7-Gao single inactive | RGS16-Gao single inactive | RGS4-Gao single inactive | RGS19-Gao single inactive
CC1CCN(CCCn2c(SCC(=O)Nc3ccccc3Cl)nc3ccccc3c2=O)CC1	RGS8-Gao reg 145[activator] | RGS-Gao 119 | Biotin-avidin inactive | RGS8-Gao confirm inactive | RGS7-Gao single inactive | RGS16-Gao single inactive | RGS4-Gao single inactive | RGS19-Gao single inactive
O=C(Nc1ccccc1)c1sc(N2CCOCC2)nc1-c1ccccc1	none
COc1ccc(OC)c(C(c2nnnn2C2CCCC2)N2CCN(c3ccc(F)cc3)CC2)c1 (stereo not given)	none
CC(=O)N1CCN(S(=O)(=O)c2cccc(C(=O)OCC(=O)NC(=O)c3cccn3C)c2)CC1	RGS16-Gao 185[activator] | RGS-Gao 112 | Biotin-avidin inactive | RGS8-Gao confirm inactive | RGS7-Gao single inactive | RGS16-Gao single inactive | RGS4-Gao single inactive | RGS19-Gao single inactive
CCN(CC(=O)NCc1ccc(Cl)cc1)CC(=O)Nc1ccc(C(N)=O)cc1	none
C=CCN(C(=O)Nc1ccc(F)cc1)C1CC(=O)N(c2ccc(OC)cc2)C1=O (stereo not given)	RGS8-Gao reg 158[activator] | RGS-Gao 134 | Biotin-avidin inactive | RGS8-Gao confirm inactive | RGS7-Gao single inactive | RGS16-Gao single inactive | RGS4-Gao single inactive | RGS19-Gao single inactive
COc1ccc(CC(=O)OCC(=O)NCc2ccccc2Cl)cc1OC	RGS7-Gao reg 162[activator], RGS4-Gao reg 160[activator], RGS8-Gao reg 159[activator], RGS16-Gao 176[activator] | Biotin-avidin inactive | RGS8-Gao confirm inactive | RGS7-Gao single inactive | RGS16-Gao single inactive | RGS4-Gao single inactive | RGS19-Gao single inactive
CCOC(=O)c1ccccc1NC(=O)CSc1nc2c(c(=O)n(C)c(=O)n2C)n1C	none
O=C(C(c1ccccc1)c1ccccc1)N1CCN(CCN2C(=O)c3cccc4cccc(c34)C2=O)CC1	none (no result: RGS7-Gao reg) | Biotin-avidin inactive | RGS8-Gao confirm inactive | RGS7-Gao single inactive | RGS16-Gao single inactive | RGS4-Gao single inactive | RGS19-Gao single inactive
CC(=O)N1CC=C2C(C#N)=C(N)C(C#N)(C#N)C(CCc3ccccc3)C2C1 (stereo not given)	none (no result: RGS7-Gao reg, RGS4-Gao reg, RGS8-Gao reg, RGS16-Gao) | Biotin-avidin inactive | RGS8-Gao confirm inactive | RGS7-Gao single inactive | RGS16-Gao single inactive | RGS4-Gao single inactive | RGS19-Gao single inactive
C=CCc1cccc(/C=N/NC(=O)c2ccccc2Br)c1O	RGS7-Gao reg 25, RGS4-Gao reg 34, RGS8-Gao reg 31, RGS16-Gao 23 | Biotin-avidin inactive | RGS8-Gao confirm inactive | RGS7-Gao single inactive | RGS16-Gao single inactive | RGS4-Gao single inactive | RGS19-Gao single inactive
C=CCNC(=S)NN=C1CCCCCCC1	none
CCCCc1ccc(NC(=O)CC(C)C)cc1	none
N#Cc1nc(COc2ccc(Br)cc2)oc1NCCN1CCOCC1	RGS8-Gao reg 143[activator] | RGS-Gao 140 | Biotin-avidin inactive | RGS8-Gao confirm inactive | RGS7-Gao single inactive | RGS16-Gao single inactive | RGS4-Gao single inactive | RGS19-Gao single inactive
Cc1ccc(Sc2ccc(NC(=O)CCl)cc2)cc1C	none (no result: ABCB1 block)
CC(C(=O)c1ccc(-c2ccccc2)cc1)[n+]1cccc(NC(=O)c2ccccc2)c1 (stereo not given)	none (no result: ABCG2 inh, RGS7-Gao reg, RGS4-Gao reg, ABCB1 block, RGS8-Gao reg, RGS16-Gao) | Biotin-avidin inactive | RGS8-Gao confirm inactive | RGS7-Gao single inactive | RGS16-Gao single inactive | RGS4-Gao single inactive | RGS19-Gao single inactive
C#CCSc1nnc(-c2ccccc2)c(=O)[nH]1	RGS7-Gao reg 17, RGS4-Gao reg 21, RGS8-Gao reg 13, RGS16-Gao 10 | Biotin-avidin inactive | RGS8-Gao confirm inactive | RGS7-Gao single inactive | RGS16-Gao single inactive | RGS4-Gao single inactive | RGS19-Gao single inactive
Cc1ccc(-c2noc(CN3C(C)CCCC3C)n2)cc1 (stereo not given)	none
COc1ccc(Nc2nnc(SC(C(=O)Nc3cc(C)ccc3C)c3ccccc3)s2)cc1 (stereo not given)	none
COc1ccc(N2CCN(CC(=O)NCc3ccccc3)CC2)cc1	none
CCOC(=O)C1=NN(c2ccccc2)C2(S1)SC(C(C)=O)=C(C)N2c1ccccc1 (stereo not given)	none
